A selection: hits, their analogues and other compounds. The true share with any hit is near 4.9%.
NPY-Y1 PAM-ag – potentiators or agonists of human neuropeptide Y receptor Y1; P25929; NPY-Y1 expressing cells, potentiator/agonist activation; activation, % at 3.6 µM; 220,000 tested, 0.37% active; AID 1304; in the data active means activation above about 33%, passing the limit was not always enough;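 further: cells stimulated with NPY at EC10 then isoproterenol at EC100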
NPY-Y1 antag – antagonists of human neuropeptide Y receptor Y1; AID 1040; HEK293-CNG Y1 cells, membrane potential fluorescence; NPY at EC95, then isoproterenol; 200,000 tested, 1% active; inhibition, % at 3.6 µM;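 active means inhibition above the campaign mean inhibition of all tested compounds plus 3 SD, cut at about 20% in these data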
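Test system – HEK293 Y1/CNG channel cell line · Also added – NPY agonist 25 nM, then isoproterenol 1 µM plus Ro 20-1724 25 µM · Compound dosing – one concentration, 3.6 µM, in 0.4% DMSO · Schedule – compound incubation 1 h at room temperature, readout 45 min post-stimulation · Technique – fluorescence, membrane potential probe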
NPY Y2 blocker – NPY-Y2 (human) receptor antagonism; P49146; NPY-Y2 expressing cells, antagonist mode; inhibition, % at 2.7 µM; 140,000 tested, 0.99% active; AID 793; in the data active means inhibition above about 17%
Target sequence (P49146 whole entry, looked up): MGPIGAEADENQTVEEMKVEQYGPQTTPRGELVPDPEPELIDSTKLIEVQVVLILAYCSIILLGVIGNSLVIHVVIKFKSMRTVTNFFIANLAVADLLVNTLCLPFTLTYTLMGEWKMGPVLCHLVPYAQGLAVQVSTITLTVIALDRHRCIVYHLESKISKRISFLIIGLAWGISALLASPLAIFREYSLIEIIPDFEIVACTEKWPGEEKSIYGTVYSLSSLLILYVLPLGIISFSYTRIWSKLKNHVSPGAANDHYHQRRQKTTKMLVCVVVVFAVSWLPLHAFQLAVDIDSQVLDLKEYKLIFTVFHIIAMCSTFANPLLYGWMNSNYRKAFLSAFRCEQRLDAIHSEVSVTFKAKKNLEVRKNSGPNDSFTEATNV
NPY-Y2 PAM-ag – potentiates or activates human NPY-Y2 receptor. P49146. AID 1359. 220,000 tested, 0.45% active. activation, % at 3.6 µM. cells expressing NPY-Y2, potentiator/agonist read-out; in the data active means activation above about 27%;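 further: cells stimulated with NPY near EC25 plus isoproterenol at EC100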
RAM network inh – yeast RAM network inhibition; S. cerevisiae dse1pr::URA3 reporter, 5-FOA growth OD615, 2 d; analog-sensitive cbk1-as2 kinase mutant strain; inhibition, % at 50 µM; 190,000 tested, 1.8% active;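 active means inhibition above a set limit, 3 SD over mean compound inhibition, cut at about 8.4% in these data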;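 further: inhibition rescues growth on 5-FOA so higher OD means more RAM inhibition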
WT yeast gro inh – growth inhibition of WT yeast, mitochondrial fusion screen; inhibition, % at 10 µM; AID 1362; mitochondrial fusion phenotypic screen, WT strain; 190,000 tested, 2.1% active; in the data active means inhibition above about 58%; tested in S. cerevisiae
Large screens that a line does not name were inactive.

CCc1ccc(OCC(O)CNC(C)(C)C)cc1 (configuration not stated)	NPY-Y1 PAM-ag 92.7, NPY-Y2 PAM-ag 96.3
CCOC(=O)C1=C(O)/C(=C/c2ccccn2)SC1=Nc1ccc(Cl)cc1	none
COc1ccc(Nc2nc(OC)nc(N3CCN(c4ccc(OC)cc4)CC3)n2)cc1	none
Cc1cc(NC(=O)CCC(=O)N(Cc2ccco2)C(C(=O)NC2CCCCC2)c2cccs2)no1 (configuration not stated)	none (no result: NPY Y2 blocker)
O=C(c1ccc2c(c1)OCO2)N(Cc1cccs1)C1(C(=O)NC2CCCCC2)CCCCC1	NPY-Y1 antag 54.9, NPY Y2 blocker 37.2, WT yeast gro inh 62.1
O=C(c1ccccc1)N1N=C(c2ccccc2)CC1c1ccccc1O (configuration not stated)	WT yeast gro inh 67 (no result: NPY Y2 blocker)
O=C1c2ccccc2C(=O)N1CCCCN(C(=O)c1cc([N+](=O)[O-])ccc1Cl)c1ccc(Cl)cc1	WT yeast gro inh 66
O=C1Nc2ccccc2C12NCCc1c2[nH]c2ccccc12 (configuration not stated)	none
Cc1ccc2nc(CSc3nnc(Nc4ccccc4F)s3)cc(=O)n2c1	none
CC(C)C1Nc2c(O)cc(Cl)c([N+](=O)[O-])c2C2C=CCC21 (configuration not stated)	WT yeast gro inh 83 (no result: NPY Y2 blocker)
COc1ccc(S(=O)(=O)N2CCN(c3c(C)cccc3C)CC2)cc1OC	none
O=C(c1nn(Cc2ccccc2)c(=O)c2ccccc12)N1CCN(c2ccccn2)CC1	NPY-Y1 antag 46, NPY Y2 blocker 20
CC(=O)OCCCNc1cc(Sc2nc3ccccc3s2)c2nonc2c1[N+](=O)[O-]	WT yeast gro inh 96.5
CCN(CC)C(=O)C(Cc1ccccc1)N1C(=O)c2ccccc2C1=O (configuration not stated)	none
CC(=O)c1cc2c(cc1NC(=O)CSc1nnc(C)s1)OCO2	none
CCOc1ccc2nc(NC(=O)C3=NN(c4ccccc4)C(=O)CC3)sc2c1	none (no result: NPY Y2 blocker)
CCOC(=O)C(NC(=O)c1ccc(F)cc1)(Nc1sc2c(c1C(N)=O)CCC2)C(F)(F)F (configuration not stated)	none
Cc1[nH]n(-c2ccccc2)c(=O)c1N=Nc1ccccc1O	RAM network inh 9.9 (no result: NPY Y2 blocker)
O=C(Cc1cccs1)N(Cc1cccs1)C1(C(=O)NC2CCCC2)CCCCC1	NPY-Y1 antag 50.8, NPY Y2 blocker 50.2
Cc1ccc(S(=O)(=O)N(C)CC(=O)OCC(=O)N2CCN(c3ccccc3)CC2)cc1	RAM network inh 8.7
O=C(Cc1ccccc1[N+](=O)[O-])NCCC1=CCCCC1	none (no result: NPY Y2 blocker)
N#CCC(=O)Nc1ccc(C(=O)OCC(=O)Nc2ccccc2Sc2ccccc2)cc1	RAM network inh 8.4 (no result: NPY Y2 blocker)
O=C(NCCO)/C(=C\c1ccc([N+](=O)[O-])o1)NC(=O)c1ccccc1	none (no result: NPY Y2 blocker)
CCOc1ccccc1NC(=S)NCCc1ccc(F)cc1	WT yeast gro inh 62.0 (no result: NPY Y2 blocker)
Cc1[nH]n(-c2ccc([N+](=O)[O-])cc2)c(=O)c1C=NCCN1CCN(C(=O)C(C)C)CC1	WT yeast gro inh 63 (no result: NPY Y2 blocker)
COCCn1c(/C=C/c2ccccc2)nc2ccccc21	none (no result: NPY Y2 blocker)
Cc1cc(C(=O)c2ccccc2)c(NC(=O)CN2CCOCC2)s1	none
Cc1ccc2c(N)c(C#N)sc2n1	WT yeast gro inh 87
CCCn1c(=N)c(C#N)cc2c(=O)n3ccccc3nc21	none
Cc1c(C(=O)Nc2ccccc2[N+](=O)[O-])csc1-c1ccccc1	WT yeast gro inh 74.0
COc1ccc(C(=O)N2CCSC2=S)cc1OC	none
CC(=O)c1cccc(CN2CCCC(CCC(=O)NCc3ccc(F)c(F)c3)C2)c1 (configuration not stated)	none (no result: NPY Y2 blocker)
CC1=CC(C)[C@H](/C=N/n2c(=O)[nH]c3c([nH]c4ccc(C)cc43)c2=O)C(C)C1 (some centres not stated)	none (no result: NPY Y2 blocker)
O=C(CN1CCSCC1)N1CCc2[nH]c3ccc(Br)cc3c2C1	none
CC1=NOC(=O)/C1=C\c1ccc(-c2ccc(Cl)cc2Cl)o1	WT yeast gro inh 85
COc1ccc2c(C)cc(SCC(=O)N3CCOCC3)nc2c1	none
O=C1CC(Sc2ccc(Cl)cc2)C(=O)N1c1ccc2c(c1)OCCO2 (configuration not stated)	none (no result: NPY-Y1 antag, NPY Y2 blocker, RAM network inh, WT yeast gro inh)
CN(C)c1cccc(C(=O)OCC(=O)Nc2ccccc2-c2ccccc2)c1	none
COc1ccccc1NC(=S)NCCc1ccc(Cl)cc1	none
Cc1noc(NS(=O)(=O)c2ccc(N/C=C\C(=O)c3ccc(F)cc3)cc2)c1C	RAM network inh 8.6 (no result: NPY Y2 blocker)
CC1CCCN(CCCOc2ccc(Br)cc2Cl)C1 (configuration not stated)	NPY-Y1 antag 21 (no result: NPY Y2 blocker)
CCOC(=O)CCc1c(C)c2ccc(OCC)c(C)c2oc1=O	NPY-Y1 antag 33.2, NPY Y2 blocker 29.0
S=C(Nc1ccc(Oc2ccccc2)cc1)NC1CCCCC1	WT yeast gro inh 61

Screening results as filed in PubChem.
